The values that follow come from ChEMBL document CHEMBL1128742, “Novel thiazole derivatives as inhibitors of superoxide production by human neutrophils: synthesis and structure-activity relationships” (J Med Chem, 1995).

The species named for one series is Homo sapiens. Nature of the series: In vitro inhibitory activity against superoxide production from human neutrophils stimulated with f-MLP. It counts as functional.
Conditions: not given; call rule not given here
The procedure, abridged:
(§1)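 Neutrophils isolated from fresh venous blood of healthy adults by dextran sedimentation and Ficoll-paque gradient. Cells diluted in Hepes–Hanks, pH 7.4, then held at 1 × 10^6 cell/mL and preincubated 20 min at 37 °C with or without compound. Cytochalasin B (1 μg/mL final) added 10 min and ferricytochrome c (106 μM final) added 4 min before f-MLP stimulation. Reaction stopped with 1 mM N-ethylmaleimide, cells spun down, superoxide read as SOD-inhibitable absorbance at 550 nm.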
What is called IC50 is the point on the concentration scale where inhibition reaches its midpoint. A low value points to inhibition by little substance. In turn, `CCCOc1cc(-c2nc(-c3ccc4c(c3)CCC(=O)N4)cs2)ccc1OC` yielded a half-maximal inhibitory concentration (IC50) of 90 nM.
Same read-out and setting: the figure for `c1cncc(-c2csc(-c3cccnc3)n2)c1` is 1000 nM.
On the same count and under the same terms, under `O=C1CCc2cc(-c3csc(-c4ccccc4)n3)ccc2N1` stands over 10000 nM; under `COc1ccc(-c2nc(-c3ccc4c(c3)CCC(=O)N4)cs2)cc1`, 9000 nM.
Still for that read-out and setting: the figure for `COc1ccc(/C=C/c2nc(-c3ccc4c(c3)CCC(=O)N4)cs2)cc1OC` is 2800 nM.
On to `CCOc1ccc(-c2nc(-c3ccccc3C(=O)O)cs2)cc1OCC`, for which the IC50 was over 10000 nM.
In turn, `CCOc1ccc(-c2nc(-c3cccc(C(=O)O)c3)cs2)cc1OCC` returned an IC50 of 5 nM.
The same measure, in the same setting: the figure for `COc1ccc(C(=O)c2nc(-c3ccc4c(c3)CCC(=O)N4)cs2)cc1OC` is 1000 nM.
On the same count and under the same terms, the figure for `COc1cc(-c2nc(-c3ccc4c(c3)CCC(=O)N4)cs2)ccc1[S+](C)[O-]` (stereo not given) is 800 nM.
The molecule `CCCCOc1cc(-c2nc(-c3ccc4c(c3)CCC(=O)N4)cs2)ccc1OC` yielded an IC50 of 300 nM.
On the same count and under the same terms, under `CCOc1ccc(-c2nc(-c3ccc4c(c3)CCC(=O)N4)cs2)cc1OC` stands 600 nM; under `COc1cc(-c2nc(-c3ccc4c(c3)CCC(=O)N4)cs2)ccc1SC`, 400 nM.
Same read-out and setting: under `CCOc1ccc(-c2nc(-c3ccc(C(=O)O)o3)cs2)cc1OCC` stands 20 nM; under `CCOc1ccc(-c2nc(-c3ccc(C(=O)O)cc3)cs2)cc1OCC`, 200 nM.
The same measure, in the same setting: the figure for `c1ccc(-c2csc(-c3cccnc3)n2)cc1` is 1000 nM; for `CCOc1ccc(-c2nc(-c3ccc4c(c3)CCC(=O)N4)cs2)cc1OCC` it is 80 nM.
For the molecule `COc1ccc(-c2nc(-c3ccc4c(c3)CCC(=O)N4)cs2)cc1OC`, the IC50 is 300 nM.
On the same count and under the same terms, under `CCOc1ccc(-c2nc(-c3ccc(C(=O)O)s3)cs2)cc1OCC` stands 80 nM; under `COc1ccc(-c2nc(-c3ccc4c(c3)CCC(=O)N4)co2)cc1OC`, over 10000 nM; under `Nc1ccc(-c2csc(-c3cccnc3)n2)cc1`, 3000 nM.
Still for that read-out and setting: under `CCOc1cc(-c2nc(-c3ccc4c(c3)CCC(=O)N4)cs2)ccc1OC` stands 90 nM; under `CCOc1ccc(-c2nc(-c3cc(OC(C)=O)cc(OC(C)=O)c3)cs2)cc1OCC`, 1 nM; under `COc1ccc(-c2nc(-c3ccc4c(c3)CCC(=O)N4)c[nH]2)cc1OC`, over 10000 nM.
On the same count and under the same terms, under `COc1ccc(-c2nc(-c3ccc4c(c3)CCC(=O)N4)cs2)c(OC)c1` stands 3000 nM; under `COc1ccc(Cc2nc(-c3ccc4c(c3)CCC(=O)N4)cs2)cc1OC`, 10000 nM.
`O=C1CCc2cc(-c3csc(-c4ccc(O)c(O)c4)n3)ccc2N1` yielded an IC50 of 1000 nM.
On the same count and under the same terms, under `O=C1CCc2cc(-c3csc(-c4cccnc4)n3)ccc2N1` stands 1000 nM; under `CCOc1ccc(-c2nc(-c3cccc(C(=O)O)n3)cs2)cc1OCC` [TETOMILAST], 70 nM.

The next series is filed under the species Homo sapiens. Put plainly: In vitro inhibitory activity against superoxide production from human neutrophils stimulated with f-MLP; NE= No effect. It counts as functional.
Conditions: not given
The procedure, abridged:
as §1
In the case of `CCCCCCCCCCOc1ccc(-c2nc(-c3ccc4c(c3)CCC(=O)N4)cs2)cc1OCCCCCCCCCC`, the IC50 result is “Not Active”.

Test system in the next series: not listed separately
Put plainly: Solubility was measured by shaking with water. It counts as physicochemical.
Conditions: not given
The procedure, abridged:
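Aqueous solubility: compound shaken with water; dissolved amount quantified by HPLC.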
For orientation: solubility (thermodynamic) means solubility found after equilibrating the solid with the medium. On to `CCOc1ccc(-c2nc(-c3cc(OC(C)=O)cc(OC(C)=O)c3)cs2)cc1OCC`, for which the solubility (thermodynamic) is under 0.001 mg/mL.

Test system in the next series: not listed separately
Nature of the series: Solubility was measured by shaking with water and 1 equiv of NaOH. It counts as physicochemical. The settings on record: water with 1 equiv of NaOH. The procedure, abridged:
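Solubility: compound shaken with water plus 1 equiv NaOH; dissolved amount quantified by HPLC.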
By solubility is commonly meant the concentration that dissolves in the medium under given conditions. As to `CCOc1ccc(-c2nc(-c3ccccc3C(=O)O)cs2)cc1OCC`, the solubility turned out to be 21 mg/mL.
Same read-out and setting: the figure for `CCOc1ccc(-c2nc(-c3cccc(C(=O)O)c3)cs2)cc1OCC` is 23 mg/mL; for `CCOc1ccc(-c2nc(-c3ccc(C(=O)O)o3)cs2)cc1OCC` it is 23 mg/mL.
Turning to `CCOc1ccc(-c2nc(-c3ccc(C(=O)O)cc3)cs2)cc1OCC`, the solubility was 23 mg/mL.
The same measure, in the same setting: the figure for `CCOc1ccc(-c2nc(-c3ccc(C(=O)O)s3)cs2)cc1OCC` is 23 mg/mL.
On the same count and under the same terms, the figure for `CCOc1ccc(-c2nc(-c3cccc(C(=O)O)n3)cs2)cc1OCC` [TETOMILAST] is 21 mg/mL.

The species named for the next series is Homo sapiens. Put plainly: In vitro inhibitory activity against superoxide production from human neutrophils stimulated with f-MLP; No effect. The series is classed as functional.
Conditions: not given
In short, it runs like this: as §1
Take `CC(=O)Oc1ccc(-c2nc(-c3ccc4c(c3)CCC(=O)N4)cs2)cc1OC(C)=O`: the IC50 entry is listed as “Not Active”.

The species entered for the next series is Homo sapiens. Nature of the series: In vitro inhibitory activity against superoxide production from human neutrophils stimulated with f-MLP; act.= activation of superoxide production. The series is classed as functional.
Conditions: not given
In short, it runs like this: as §1
For `COc1cccc(-c2nc(-c3ccc4c(c3)CCC(=O)N4)cs2)c1OC`, the IC50 result is on record as “Active”.

The species entered for the next series is Homo sapiens. Put plainly: In vitro inhibitory activity against superoxide production from human neutrophils stimulated with f-MLP; NE indicates no effect.
Conditions: not given
The series is classed as functional. The procedure, abridged:
as §1
In the case of `Cc1ccc(-c2nc(-c3ccc4c(c3)CCC(=O)N4)cs2)cc1C`, the IC50 result was “Not Active”.
Still for that read-out and setting: the entry for `CCCOc1ccc(-c2nc(-c3ccc4c(c3)CCC(=O)N4)cs2)cc1OCCC` is “Not Active”.
On the same count and under the same terms, under `O=C1CCc2cc(-c3csc(-c4ccc(C(=O)O)cc4)n3)ccc2N1` stands “Not Active”; under `COc1ccc(C(O)c2nc(-c3ccc4c(c3)CCC(=O)N4)cs2)cc1OC` (stereo not given), “Not Active”.
On the same count and under the same terms, the entry for `COc1cc(OC)cc(-c2nc(-c3ccc4c(c3)CCC(=O)N4)cs2)c1` is “Not Active”; for `O=C1CCc2cc(-c3csc(-c4ccc([N+](=O)[O-])cc4)n3)ccc2N1` it is “Not Active”; for `CCCCOc1ccc(-c2nc(-c3ccc4c(c3)CCC(=O)N4)cs2)cc1OC` it is “Not Active”.
With `O=C1CCc2cc(-c3csc(-c4ccc5c(c4)OCCO5)n3)ccc2N1`, the IC50 result is recorded as “Not Active”.
Still for that read-out and setting: the entry for `CCCCOc1ccc(-c2nc(-c3ccc4c(c3)CCC(=O)N4)cs2)cc1OCCCC` is “Not Active”; for `CCCOc1ccc(-c2nc(-c3ccc4c(c3)CCC(=O)N4)cs2)cc1OC` it is “Not Active”.
The same measure, in the same setting: the entry for `O=C1CCc2cc(-c3csc(-c4ccc(Cl)cc4)n3)ccc2N1` is “Not Active”; for `COc1cc(-c2nc(-c3ccc4c(c3)CCC(=O)N4)cs2)ccc1S(C)(=O)=O` it is “Not Active”.
